Only some compounds are listed: those with a hit (about 3.7% of all), similar ones and a draw of the others.
EP2 antag: EP2 receptor (human) inhibition; P43116; 0.52% of 260,000 active; inhibition, % at 25 µM; AID 1422; C6 glioma cells expressing human EP2, cAMP TR-FRET; cells stimulated with saturating PGE2;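 active = percent inhibition above 40 after rounding to a whole number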;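 note: rat C6 glioma host cells with rolipram phosphodiesterase inhibitor present; the protocol text gives 20 µM as final concentration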
OX1R antag-1: blocks the human orexin 1 receptor | OX1R-expressing cells, FRET antagonist read-out | AID 485270 | inhibition, % at 6.6 µM | 1.8% of 330,000 active | O43613; in the data active = inhibition mostly above about 38%, no sharp cut-off; inactive = mostly below about 40%
Target sequence (O43613 whole entry, looked up): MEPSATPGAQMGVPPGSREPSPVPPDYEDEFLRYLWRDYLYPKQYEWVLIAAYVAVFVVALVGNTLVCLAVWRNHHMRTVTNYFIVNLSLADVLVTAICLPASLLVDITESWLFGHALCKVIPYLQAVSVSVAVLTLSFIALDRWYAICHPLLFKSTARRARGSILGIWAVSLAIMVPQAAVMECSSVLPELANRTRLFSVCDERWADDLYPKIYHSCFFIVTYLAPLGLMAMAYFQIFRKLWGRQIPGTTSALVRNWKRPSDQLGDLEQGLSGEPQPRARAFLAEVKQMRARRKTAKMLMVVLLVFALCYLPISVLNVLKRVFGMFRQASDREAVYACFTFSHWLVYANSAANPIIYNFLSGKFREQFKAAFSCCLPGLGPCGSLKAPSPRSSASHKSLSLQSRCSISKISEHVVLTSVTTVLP
OX1R antag-2: human HCRTR1 antagonism; CHO/OX1R cells, Fluo-8 calcium fluorescence, orexin A; 0.43% of 330,000 active; inhibition, % at 5 µM; O43613;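 active = inhibition above its plate's threshold, mean inhibition of all tested compounds on the plate plus 3 SD, cut at about 37% in these data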
EP2 modulator: modulates human prostaglandin E2 receptor EP2 signaling; P43116; EP2-expressing cells, cAMP HTRF FRET, PGE2 co-stimulation; induction, % at 25 µM; 0.83% of 260,000 active; AID 940;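 active = compounds whose cAMP rise, as percent of the full-agonist control response, exceeds 60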;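 note: rat C6 glioma line stably carrying human EP2 under a CMV promoter; the protocol text gives 20 µM as final concentration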
GPR7 antag: antagonists of human GPR7 (neuropeptides B/W receptor 1); GPR7-expressing cells, fluorescence antagonist assay; inhibition, % at 4.4 µM; 1.1% of 290,000 active; in the data active = inhibition above about 16%, passing the limit was not always enough;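 note: cells stimulated with the agonist NPW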
Target sequence (P48145 whole entry, looked up): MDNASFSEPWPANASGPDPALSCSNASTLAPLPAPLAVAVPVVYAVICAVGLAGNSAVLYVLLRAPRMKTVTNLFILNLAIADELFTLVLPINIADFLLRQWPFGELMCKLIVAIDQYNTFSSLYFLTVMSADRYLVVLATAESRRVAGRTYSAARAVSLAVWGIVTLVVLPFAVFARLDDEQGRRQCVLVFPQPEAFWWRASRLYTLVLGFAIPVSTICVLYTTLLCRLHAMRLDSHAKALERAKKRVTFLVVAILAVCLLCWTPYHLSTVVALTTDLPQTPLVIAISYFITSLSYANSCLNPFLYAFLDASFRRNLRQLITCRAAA
CHO parental Ca: counter-screen: ATP calcium response change in parental CHO cells; inhibition, % at 5.6 µM; 0.63% of 330,000 active; parental CHO-K1, ATP-induced calcium, Fluo-8 fluorescence; AID 463079;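 active = inhibition above that plate's mean sample inhibition plus 3 SD, cut at about 26% in these data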
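Material: Parental CHO cells | Reagent: ATP | Compound dosing: Single nominal dose of 5.6 µM per compound | Detection: Intracellular calcium via Fluo-8 no-wash fluorescent dye | Read-out: % inhibition of ATP-induced calcium mobilization | Benchmarks: Low control ATP plus DMSO, high control DMSO only | Replicates: Singlicate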
GPR7 antag cf: human GPR7 antagonism, confirmation assay; shares compounds with GPR7 antag; 52% of 2,400 active; inhibition, % at 4.4 µM; GPR7-expressing cells, calcium fluorescence antagonist mode; in the data active = inhibition above about 24%;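 note: stimulated with the GPR7 agonist NPW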
MCHR1 antag: antagonizes human MCHR1, a GPR7 antagonist counter-screen; MCHR1-expressing cells, fluorescence antagonist assay; shares compounds with GPR7 antag; inhibition, % at 4.4 µM; 62% of 2,400 active; in the data active = inhibition above about 22%
Of the large screens only hits and unclear results are named; the others gave an inactive call (follow-up assays come after a bar, where shown).

CCn1c(CNc2ccc(Cl)cc2)nnc1SCc1ccc(Cl)cc1	GPR7 antag 34 | GPR7 antag cf 41 | MCHR1 antag 45
Cc1ccc(-c2nnc(Nc3ccc(O)cc3)c3ccccc23)cc1S(=O)(=O)NCCO	none (no result: EP2 antag, OX1R antag-1, OX1R antag-2, EP2 modulator, CHO parental Ca)
COc1ccc(/C=C(/NC(=O)c2ccco2)C(=O)Nc2cccc(C(=O)O)c2)cc1	none (no result: EP2 antag, EP2 modulator)
COc1ccc(Cl)cc1NC(=O)CNc1ccccc1CN(C)C1CCCCC1	GPR7 antag 27 | GPR7 antag cf 35 | MCHR1 antag 47
CN(C)CCCN(C(=O)C1=COCCO1)c1nc2ccc(Br)cc2s1	GPR7 antag 36 (no result: EP2 antag, EP2 modulator) | GPR7 antag cf 55 | MCHR1 antag 64
C=CCn1c2cc(C)oc2c2cnn(C(C)C(N)=O)c(=O)c21 (stereo unspecified)	none (no result: OX1R antag-1, OX1R antag-2, GPR7 antag, CHO parental Ca)
O=C1c2ccccc2-c2nnc(-c3ccc(F)cc3)cc21	none
N#CCOC(=O)[C@H](Cc1c[nH]c2ccccc12)NS(=O)(=O)c1ccc(Cl)cc1	GPR7 antag 43 (no result: EP2 antag, EP2 modulator) | GPR7 antag cf 49 | MCHR1 antag 33
CCC(NC(=O)c1cc(COc2ccc(F)cc2Cl)on1)c1ccncc1 (stereo unspecified)	GPR7 antag 30.5 (no result: EP2 antag, OX1R antag-1, OX1R antag-2, EP2 modulator, CHO parental Ca) | GPR7 antag cf inactive | MCHR1 antag 46.8
COc1cc2sc(C)nc2c2sccc12	none
COCCNC(=O)CCc1c(C)nc2c(c(C)nn2-c2ccc(C)c(C)c2)c1C	none (no result: EP2 antag, EP2 modulator)
Cc1ccsc1C(=O)NNC(=O)C1CCCCC1C(=O)O (stereo unspecified)	GPR7 antag 22.8 | GPR7 antag cf inactive | MCHR1 antag inactive
CC(C)c1ccc2c(c1)CCC1C(C)(CN)CCCC21C (stereo unspecified)	none
CCCCn1c(N)c(N(CC(C)C)C(=O)c2ccc(COc3ccccc3)o2)c(=O)[nH]c1=O	GPR7 antag 26 (no result: EP2 antag, EP2 modulator) | GPR7 antag cf 32 | MCHR1 antag inactive
Nc1nonc1C(=O)NCCNCc1cc(Br)ccc1OCc1ccc(F)cc1	none
CCN(CC(=O)NCc1ccc(F)cc1)C(=O)c1ccc(C(=O)c2ccccc2)cc1	none (no result: EP2 antag, EP2 modulator)
CC(C)NS(=O)(=O)c1ccc(NC(=O)C(C)Oc2ccc(C(=O)c3ccccc3)cc2)cc1 (stereo unspecified)	OX1R antag-2 93, GPR7 antag 91, CHO parental Ca 68 | GPR7 antag cf 92 | MCHR1 antag 96
Cc1cccc2cc(CN(Cc3ccccc3)C(=S)NCCCN(C)C)c(=O)[nH]c12	GPR7 antag 52.6 | GPR7 antag cf 47.8 | MCHR1 antag 27.9
Cc1ccc(NCC(=O)N/N=C\c2ccc([N+](=O)[O-])o2)cc1	none
COC(=O)c1ccc(COc2cccc3c2CCN(Cc2cccc(C)c2)C3=O)o1	GPR7 antag 22 | GPR7 antag cf 43 | MCHR1 antag 70
CCn1c(CC(=O)Nc2ccc(Cl)c(Cl)c2)nnc1SCc1ccc(Cl)cc1	none
CN(C)CCN(C(=O)/C=C/c1cccs1)c1nc2ccc(Br)cc2s1	GPR7 antag 25 (no result: EP2 antag, EP2 modulator) | GPR7 antag cf 59 | MCHR1 antag 68
CCN(c1ccccc1)S(=O)(=O)c1ccc(C(=O)N(CCCN(C)C)c2nc3c(C)cccc3s2)cc1	GPR7 antag 29 (no result: EP2 antag, EP2 modulator) | GPR7 antag cf 53 | MCHR1 antag 52
CCN1CCN(c2ccc(S(=O)(=O)N3CCCCC3)cc2NC(=O)COc2ccc(Cl)c(C)c2)CC1	GPR7 antag 23 (no result: EP2 antag, EP2 modulator) | GPR7 antag cf 51 | MCHR1 antag 43
Cc1[nH]c(=O)[nH]c(=O)c1S(=O)(=O)N1CCOCC1	none
CCOC(=O)c1c(C)[nH]c(C)c1S(=O)(=O)N(C)CC(=O)NCc1cccc(Br)c1	none (no result: EP2 antag, EP2 modulator)
Cc1ccc(CN(Cc2cc3cccc(C)c3[nH]c2=O)C(=S)NCCCN(C)C)cc1	GPR7 antag 35.6 | GPR7 antag cf 47.0 | MCHR1 antag 29.9
O=C(Nc1cccc(Cl)c1)c1cc(S(=O)(=O)NCCc2ccc(Cl)cc2)ccc1F	GPR7 antag 21 | GPR7 antag cf inactive | MCHR1 antag 43
CN(CCO)c1cc(N2CCCCC2)c2nonc2c1[N+](=O)[O-]	none
Cc1cccc(NC(=O)CC2C(=O)NCCN2C(=O)Nc2ccc(Cl)cc2)c1 (stereo unspecified)	GPR7 antag 21 (no result: EP2 antag, OX1R antag-1, OX1R antag-2, EP2 modulator, CHO parental Ca) | GPR7 antag cf 33 | MCHR1 antag 47
COc1ccc(C)cc1NC(=O)c1ccc(N(C)S(C)(=O)=O)cc1	GPR7 antag 31 | GPR7 antag cf inactive | MCHR1 antag inactive
Cc1ccc(N2C(=S)NC3c4ccccc4OC2(C)C3C(=O)N(C)C)cc1 (stereo unspecified)	none
COc1ccc(NS(=O)(=O)c2ccc(N3CCCCC3)c(NC(=O)C(C)NC(N)=O)c2)cc1 (stereo unspecified)	none (no result: EP2 antag, EP2 modulator, GPR7 antag)
COc1ccc(/C=N/NC(=O)c2cccc(Br)c2)cc1COc1ccccn1	GPR7 antag 31 | GPR7 antag cf inactive | MCHR1 antag 48
O=C(CCN1C(=O)/C(=C\c2ccccc2)SC1=S)N1CCOCC1	none (no result: EP2 antag, EP2 modulator)
Cc1ccc(C(=O)N(CC(=O)NC2CCCCC2)c2ccccc2C)s1	none
CC1(C(=O)O)CCC(C(=O)NCCc2ccccc2)C1(C)C (stereo unspecified)	none
CN(C)c1ncc(S(=O)(=O)c2ccc(Cl)cc2)c(-c2ccc(Cl)cc2Cl)n1	none (no result: EP2 antag)
C=CCN1C(=O)CSc2ccc(C(=O)NC3CCCCC3)cc21	none (no result: EP2 antag, EP2 modulator)
CCn1c(COc2ccc3ccccc3c2C)nnc1SCC(=O)Nc1cccc(C(=O)O)c1	none (no result: EP2 antag, EP2 modulator)
Cc1cccc(CN2CCN(c3nc4nonc4nc3NC3CC3)CC2=O)c1	none
CCCSc1nc2c(cnn2-c2ccc(C)c(C)c2)c(=O)[nH]1	none
CCCCn1c(NS(=O)(=O)c2ccccc2)c(S(=O)(=O)c2ccc(C)cc2)c2nc3ccccc3nc21	GPR7 antag 31.1 | GPR7 antag cf 35.3 | MCHR1 antag 41.4
Cc1ccc2nc(C)c(CN3CCN(c4ccc([N+](=O)[O-])cc4Cl)CC3)n2c1	GPR7 antag 23 (no result: EP2 antag, EP2 modulator) | GPR7 antag cf 52 | MCHR1 antag 52
CCCCn1c(Nc2ccccc2)nc2ccccc21	none
COc1ccc(C(OCC(O)CNCCc2ccccc2)c2ccc(OC)cc2)cc1 (stereo unspecified)	GPR7 antag 61 (no result: EP2 antag, OX1R antag-1, OX1R antag-2, EP2 modulator, CHO parental Ca) | GPR7 antag cf 35 | MCHR1 antag 53
CC(NC(=O)C1CCC(CNC(=O)[C@@H]2Cc3ccccc3CN2)CC1)c1ccccc1 (stereo partly specified)	none (no result: EP2 antag, EP2 modulator)
O=C(CSc1nnc(COc2ccccc2)n1Cc1ccco1)Nc1ccc2c(c1)OCCO2	GPR7 antag 29 | GPR7 antag cf 31 | MCHR1 antag 33
CC(C)NC(=O)Nc1ccc2c(c1)C(=O)N([C@@H](C)CO)C[C@@H](C)[C@@H](CN(C)S(=O)(=O)c1ccc(F)cc1)O2	none (no result: EP2 antag, EP2 modulator, GPR7 antag)
Cc1ccc(NC(=S)NC(=O)Cc2ccccc2)c(O)c1	GPR7 antag 29 (no result: EP2 antag, OX1R antag-1, OX1R antag-2, EP2 modulator, CHO parental Ca) | GPR7 antag cf 42 | MCHR1 antag 29
Cc1cc(C)nc(/N=C(\N)Nc2ccc(S(=O)(=O)Nc3nc(C)cc(C)n3)cc2)n1	none
O=C(/C=C/c1ccc(Cl)cc1)Nc1ccc(CN2CCOCC2)cc1	GPR7 antag 27.9 | GPR7 antag cf 36.4 | MCHR1 antag 55.4

Source: PubChem
